PMC5892705 (Science signaling, 2017)
Like-named read-outs stand apart in the source and are kept apart here.

Assays:
[1] = system: OT, V1a, V1b, V2 receptors; details: cited from earlier work
[2] = system: OT, V1a, V1b, V2 receptors; details: cited from earlier work; remark: listed apart in the source
[3] = system: OT, V1a, V1b, V2 receptors; details: cited from earlier work; remark: listed apart in the source
[4] = Human serum stability assay; assay type: in vitro ADME
Method in brief: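 Peptides were spiked into human serum. Aliquots were withdrawn at 1, 2, 3, 4, 12, 24 and 48 h and analysed by RP-HPLC and LCMS.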

[5] = target: rat V1aR; details: read-out: Ki at rat V1aR; ref Chini et al.([38]); cited from earlier work
[6] = target: human V1aR; details: read-out: Ki at human V1aR, cited from earlier work
[7] = target: human V2R; details: read-out: Ki at human V2R; ref Chini et al.([38]); cited from earlier work
[8] = target: rat V2R; details: read-out: Ki at rat V2R; ref Chini et al.([38]); cited from earlier work
[9] = target: mouse V2R; details: read-out: Ki at mouse V2R; ref Chini et al.([38]); cited from earlier work
[10] = target: T1, human OTR (Homo sapiens, UniProt P30559); details: read-out: Ki at human OTR; ref Chini et al.([38]); cited from earlier work
T1 sequence (P30559 1-389): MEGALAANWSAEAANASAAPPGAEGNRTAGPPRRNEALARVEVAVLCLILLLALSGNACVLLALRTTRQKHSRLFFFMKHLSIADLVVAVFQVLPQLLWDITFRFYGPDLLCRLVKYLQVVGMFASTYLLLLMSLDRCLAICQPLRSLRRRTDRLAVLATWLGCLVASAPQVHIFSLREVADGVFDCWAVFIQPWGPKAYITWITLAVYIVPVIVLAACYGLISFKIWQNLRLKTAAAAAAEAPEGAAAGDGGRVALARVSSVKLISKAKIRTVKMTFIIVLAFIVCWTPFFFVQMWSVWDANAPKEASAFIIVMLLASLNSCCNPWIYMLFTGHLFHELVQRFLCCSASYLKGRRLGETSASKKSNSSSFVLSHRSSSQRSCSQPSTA

[11] = target: rat OTR; details: read-out: Ki at rat OTR; ref Chini et al.([38]); cited from earlier work
[12] = target: human V1bR; details: read-out: Ki at human V1bR; ref Chini et al.([38]); cited from earlier work
[13] = target: rat V1bR; details: read-out: Ki at rat V1bR; ref Chini et al.([38]); cited from earlier work
[14] = human, ref [37], [38], [41], [48], [49], [63], [96]–[99]
[15] = mouse, ref [37], [38], [41], [48], [49], [63], [96]–[99]
[16] = rat, ref [37], [38], [41], [48], [49], [63], [96]–[99]

**Q.** For `N=C(N)NCCC[C@H](NC(=O)[C@@H]1CCCN1C(=O)[C@@H]1CSSC[C@H](N)C(=O)N[C@@H](Cc2ccc(O)cc2)C(=O)N[C@@H](Cc2ccccc2)C(=O)N[C@@H](CCC(N)=O)C(=O)N[C@@H](CC(N)=O)C(=O)N1)C(=O)NCC(N)=O` [AVP, arginine-vasopressin], which Selectivity [1] is on record?
**A.** unselective

**Q.** And the Selectivity [2]?
**A.** unselective

**Q.** What about the Selectivity [3] of the same compound?
**A.** unselective

**Q.** Which half-life [4] does the source give for `CC[C@H](C)[C@@H]1NC(=O)[C@H](Cc2ccc(O)cc2)NC(=O)[C@@H](N)CSSC[C@@H](C(=O)N2CCC[C@H]2C(=O)N[C@@H](CC(C)C)C(=O)NCC(N)=O)NC(=O)[C@H](CC(N)=O)NC(=O)[C@H](CCC(N)=O)NC1=O` [OT, Oxytocin] here?
**A.** 12 h

**Q.** With `COc1ccc(S(=O)(=O)N2c3ccc(Cl)cc3[C@](O)(c3ccccc3Cl)[C@@H]2C(=O)N2CCC[C@H]2C(N)=O)cc1OC` [SR49049] as the compound, how does the Ki [5] read?
**A.** 2.2 nM

**Q.** For `COc1ccc(S(=O)(=O)N2c3ccc(Cl)cc3[C@](O)(c3ccccc3Cl)[C@@H]2C(=O)N2CCC[C@H]2C(N)=O)cc1OC` [SR49059], which Ki ([6]; ref Chini et al.([38])) is on record?
**A.** 0.9 nM

**Q.** What does the source list for `CCOc1ccc2c(c1)C1(CCC(OCCN3CCOCC3)CC1)C(=O)N2S(=O)(=O)c1ccc(C(=O)NC(C)(C)C)cc1OC` (stereo not shown) [SR121463]?
**A.** Ki [7]: 4.1 nM; Ki [8]: 1.5 nM; Ki [9]: 11.2 nM

**Q.** With `CCN(Cc1cccnc1)C(=O)c1ccc(Cl)c(C2(C)C(=O)N(Cc3ccc(OC)cc3OC)c3ccc(Cl)cc32)c1` (stereo not shown) [SSR126768] as the compound, how does the Ki [10] read?
**A.** 0.9 nM

**Q.** For Atosiban, which Selectivity [1, 14] is on record?
**A.** V1a preference

**Q.** And the Selectivity [2, 15]?
**A.** OT selective

**Q.** And the Selectivity [3, 16]?
**A.** unselective

**Q.** Which Selectivity [1, 14] does the source give for [Hmp1,Phe2,Ile3,Hgn4,Dab8]-VP [F-180] here?
**A.** V1a preference

**Q.** And the Selectivity [3, 16]?
**A.** unselective

**Q.** What about the Ki ([6]; ref Chini et al.([38])) of the same compound?
**A.** 11.7 nM

**Q.** Which Ki ([6]; selective agonist, ref [100], [101]) does the source give for “[Phe2,Ile3,Hgn4,Orn(iPr)8]-VP [FE 202158]” here?
**A.** 4.4 nM

**Q.** For [Thr4,Gly7]-OT [T4G7-OT], which Selectivity [1, 14] is on record?
**A.** OT preference

**Q.** And the Selectivity [2, 15]?
**A.** OT selective

**Q.** What about the Selectivity [3, 16] of the same compound?
**A.** OT selective

**Q.** What about the Ki [11] of the same compound?
**A.** 1 nM

**Q.** With d(CH2)5[D-Ile2,Ile4,Tyr9]-AVP as the compound, how does the Ki ([6]; ref Chini et al.([38])) read?
**A.** 3.7 nM

**Q.** With d(CH2)5[Tyr(Me)2]-AVP as the compound, how does the Ki [5] read?
**A.** 0.7 nM

**Q.** For dDAVP, which Ki [8] is on record?
**A.** 0.3 nM

**Q.** For d[Cha4]-AVP, which Selectivity [1, 14] is on record?
**A.** V1b selective

**Q.** And the Ki [12]?
**A.** 1.2 nM

**Q.** And the Selectivity [3, 16]?
**A.** unselective

**Q.** Which Ki [13] does the source give for d[Leu4, Lys8]-VP here?
**A.** 1.2 nM
